GSIS activator: GLuc luminescence reporter in INS-1E cells, primary screen for activators of glucose-dependent secretion of insulin. INS-1E GLuc reporter insulin secretion, 2-3 h. activation, % at 16.6 µM. 370,000 compounds, 0.61% hits. AID 743287, 2014;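 active = lowest replicate activation of at least 40%, so every replicate reaches that level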;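 note: 0% = median of neutral control wells and 100% = median of IBMX positive control wells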
CaV13 ICDI inh: Disruptors of the CACNA1D IQ motif to Ca2+-dependent inactivation inhibitor domain association, primary screening, Förster resonance energy transfer in intact living …. AID 743397. inhibition, % at 12.3 µM. HEK cells, CFP/YFP FRET ICDI-IQ, plate reader, 10 min; percent FRET-ratio fall versus neutral wells. 340,000 compounds, 0.098% hits;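 active = mean replicate inhibition of at least 30% and at least 1% of replicates passing that level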;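 note: 0% = median of the neutral control wells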
GAA850 FXN act: FXN promoter activators, primary screen, cell-based, luciferase luminescence, HEK293 lucGAA850 | HEK293 lucGAA850 FXN promoter luciferase reporter, 24 h; percent of 10 µM SAHA response | activation, % at 6 µM | 360,000 compounds, 0.56% hits;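 active = activation above the average of all compounds screened plus 3 SD, cutoff fixed separately per campaign, cut at about 7.5% in these data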;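 note: 0% = DMSO wells and 100% = 10 µM SAHA wells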
Xi reactivation: activators of inactive X chromosome reactivation, primary screen, imaging, XiGFP fibroblasts, GFP high-content imaging, set 2 | XiGFP mouse fibroblasts, % GFP-positive cells imaging, 3 d; cells co-treated with 5-aza-dC sensitizer; scaled so ellipticine positive control = 100% | AID 743238, 2013 | 360,000 compounds, 0.055% hits | activation, % at 7.58 µM;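 active = mean normalized replicate activation at least 10% and every replicate at or above 10%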;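 note: 0% = median of on-plate neutral control wells and 100% = ellipticine 6 µM median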
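assay system = SV40-immortalized XiGFP fibroblast cells, line 68-5-11 | buffer or medium = DMEM plus 5-aza-dC sensitizer | doses = single-point pinned compound dosing | times = 3-day compound exposure, then 15 min fixation at room temperature | benchmarks = positive control ellipticine, 6 µM final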
Starred values were filed as active, the others as inactive; x = not tested or not shown. Shown are actives, neighbours in structure and some others; about 1% of the full set was active somewhere.

SMILES	GSIS activator	CaV13 ICDI inh	GAA850 FXN act	Xi reactivation
CCCN1[C@H](C(=O)N[C@@H](C)c2ccccc2)[C@@H](CO)[C@@H]2Cn3c(cccc3=O)[C@@H]21	4.8	x	x	0.1
OC[C@@H]1Nc2ccc(C#Cc3ccc(F)cc3)cc2[C@H]2[C@@H]1CCN2Cc1ccc2c(c1)OCO2	-13.0	x	x	-0.1
O=C1CC(=O)Nc2cc(S(=O)(=O)NCc3cccs3)ccc2N1	41.4*	-3.0	0.6	0.2
Cc1cc(C(=O)OCC(=O)NCc2ccccc2)c2ccccc2n1	67.0*	-4.3	0.4	-0.1
Cc1[nH]c2ccccc2c1SCCN	x	12.0	-0.8	0.1
COc1ccccc1N(CC(=O)NCC1CCCO1)C(=O)CNS(=O)(=O)c1ccc(C)cc1 (configuration not stated)	12.1	-2.3	1.2	x
CC1(C(=O)N2CCCCC2)CCN1C(=O)C1(c2ccccc2)CC1 (configuration not stated)	40.1*	-7.7	0.4	0.6
C[C@@H]1CN([C@@H](C)CO)C(=O)c2cccc(NC(=O)c3ccncc3)c2O[C@@H]1CN(C)C(=O)Nc1ccccc1	21.7	x	x	0.3
O=S(=O)(Nc1ccc(Nc2ccccc2)cc1)c1ccc(F)cc1	-46.6	-4.2	0.5	0.0
CCc1cc2c(COC(=O)c3cccc(NS(C)(=O)=O)c3)cc(=O)oc2cc1O	65.3*	-6.8	-1.1	0.0
COc1cc(CNC(C)(C)CO)cc(Br)c1OCc1ccc(Cl)cc1Cl	176.1*	-5.0	3.4	0.1
CCC(C)(C)C1CCc2c(sc(NC(=O)c3cccs3)c2C(N)=O)C1 (configuration not stated)	0.8	-3.3	-0.5	x
CCOC(=O)C1=C(O)/C(=C/c2cc(OC)c(O)c(OC)c2)SC1=Nc1ccc(OC)cc1	64.9	-7.8	3.2	14.6*
O=C(NCCc1ccccc1)c1cc(-c2ccc3c(c2)OCO3)on1	44.4*	-7.4	-3.1	x
CCC(=O)NC[C@H]1[C@H](c2ccc(C3=CCCC3)cc2)[C@H](CO)N1C(=O)C1CC1	0.2	x	x	0.3
COc1cc(/C(C)=N/Nc2ccc(C(=O)O)cc2)cc(OC)c1OC	-23.4	-4.4	3.1	0.0
COc1cccc(/C=C2\SC(=O)N(CCC(=O)NNC(=O)c3ccccc3Cl)C2=O)c1	97.1*	-5.0	1.9	0.0
CCc1nc2ccc(C(=O)NCCCN3CCCC3=O)cn2c1N(CCC(C)C)CCN(C)C	48.7*	-4.8	-0.7	0.1
CCc1cc2c(COC(=O)c3cc(S(=O)(=O)N4CCOCC4)ccc3F)cc(=O)oc2cc1O	x	-6.7	0.4	0.0
CCOC(=O)Cn1c2ccccc2c2nc3ccccc3nc21	24.9	-4.8	0.9	x
NC(=O)CSc1nc(-c2ccccc2)c(-c2ccccc2)o1	72.8*	x	2.6	x
CCOc1ccc(/C=C/C(=O)c2ccc(-c3ccccc3)cc2)cc1	46.7*	-5.4	2.5	0.0
O=S(=O)(N[C@H]1CC[C@@H](CCn2cc(-c3cccnc3)nn2)O[C@H]1CO)c1ccccc1	3.0	x	x	-0.1
Cc1noc(C)c1S(=O)(=O)Nc1ccc2c(c1)CC(=O)N([C@@H](C)CO)C[C@@H](C)[C@H](CN(C)S(=O)(=O)c1ccccc1)O2	9.7	x	x	-1.0
CCCCCn1c(SCC(=O)OC)nc2c1c(=O)[nH]c(=O)n2C	68.5*	-5.9	0.5	0.0
SMILES	GSIS activator	CaV13 ICDI inh	GAA850 FXN act	Xi reactivation
C=CCn1c(SCC(=O)c2c(N)n(C)c(=O)n(C)c2=O)nc2sc(C)c(C)c2c1=O	309.1*	-8.8	-0.5	x
CCOc1ccccc1NC(=O)CSc1ccc(-c2ccco2)nn1	60.7*	-9.0	2.6	-0.1
CC(C)(C)C1CCc2c(sc(NC(=O)c3cccs3)c2C(N)=O)C1 (configuration not stated)	44.7*	x	1.9	x
COc1ccc(OC)c(CN2C(=O)c3ccccc3C2C(=O)NCC2CCCO2)c1 (configuration not stated)	52.3*	-16.3	1.4	-0.1
Nc1ncnc2c1ncn2C1OC(CO)C2OC21 (configuration not stated)	1.9	-10.4	x	0.0
Cc1cccc(C(=O)NNC(=O)c2c(O)c3ccccc3n(C)c2=O)c1	-23.9	-2.8	0.0	0.1
CCCCNc1c(-c2ccc(OC)c(Sc3ccc(OC)cc3)c2)nc2cnccn12	-23.7	-13.9	1.1	0.1
CCCCC(CC)C(=O)Oc1ccc(O)c(C(C)(C)C)c1 (configuration not stated)	511.4*	-5.2	2.9	0.4
CCCNC(=O)Cn1sc2nc(C)cc(C)c2c1=O	94.2*	-3.0	-3.5	0.0
COc1ccc(-n2c3c(c(=O)[nH]c2=O)C(NS(=O)(=O)c2ccc(Cl)cc2)(C(F)(F)F)C(=O)N3)cc1 (configuration not stated)	55.0*	-5.2	-1.3	-0.1
CCCNC(=O)c1cc(-c2ccc3c(c2)OCO3)on1	-2.1	-4.5	1.9	0.0
CC(C)(C)c1ccc(C(=O)Nc2ccccc2Cl)cc1	-15.1	1.9	2.8	0.0
Cn1cnc([N+](=O)[O-])c1NC(C)(C)C	x	-1.5	1.0	x
COc1ccc2c3c([nH]c2c1)[C@H](CO)N(Cc1ccccc1)CC31CCN(C(=O)Nc2cccc(F)c2)CC1	-30.0	x	x	0.4
CN1CCN(C(=O)c2cc3c(c(-c4cccc(-c5cccc(F)c5)c4)n2)[C@@H](CCO)N(S(=O)C(C)(C)C)C3)CC1 (some centres not stated)	6.7	x	x	0.0
O=C(NNC(=O)c1ccc(-c2ccccc2)cc1)c1ccccc1	0.5	-1.9	1.5	0.0
COc1cc(C(C#N)N2N=C(c3ccccc3)CC2c2ccccc2)ccc1O (configuration not stated)	x	-3.9	-0.4	x
c1ccc(-c2nnc3ccc(N4CCC5(CC4)OCCO5)nn23)cc1	60.8*	-5.0	5.3	x
O=C(C(c1ccccc1)N1CCOCC1)N1CCOCC1 (configuration not stated)	6.5	x	-0.6	x
C[C@@H]1CCCCO[C@@H](CN(C)S(=O)(=O)c2cn(C)cn2)[C@H](C)CN([C@@H](C)CO)C(=O)c2cc(NS(=O)(=O)c3cn(C)cn3)ccc2O1	24.1	x	x	0.4
Fc1cccc(CCN2CCNC[C@@H]2c2ccccc2)c1	-17.0	-10.0	1.9	0.1
C[C@@H]1CN(C)C(=O)c2cc(N(C)C)ccc2O[C@H]1CN(C)S(C)(=O)=O	29.0	x	x	0.1
O=C(NCCN1CCN(C(=O)c2ccccc2Cl)CC1)C(=O)NCc1ccccc1	159.8*	-1.7	-0.3	0.3
Cn1cnc([N+](=O)[O-])c1S(=O)(=O)c1ccc(Cl)cc1	82.2*	-4.7	4.7	0.8

Screening data: PubChem BioAssay, several laboratories
